{"data": "Assay results pooled from the literature", "MAOA": "Amine oxidase [flavin-containing] A (MAOA, Homo sapiens, UniProt P21397)", "ahcY": "ahcY (Saccharolobus solfataricus, UniProt P50252)", "CTSS": "Cathepsin S (CTSS, Homo sapiens, UniProt P25774)", "note": "Compare with care: the assays were run in different laboratories."}
{"SMILES": "CNC(=O)c1ccc(-c2cnn3ccc(C(=O)N(C)c4ccc(Cl)c(C(=O)OC)c4)cc23)cc1", "target": "MAOA", "test": "cell-free assay", "endpoint": "IC50", "value": "> 30 µM"}
{"SMILES": "CC[C@H](C)[C@H](NC(=O)[C@H](Cc1ccc(O)cc1)NC(=O)[C@@H](NC(=O)[C@H](CCCNC(=N)N)NC(=O)[C@@H](N)CC(=O)O)C(C)C)C(=O)N[C@@H](Cc1cnc[nH]1)C(=O)N1CCC[C@H]1C(=O)N[C@@H](Cc1ccccc1)C(=O)O", "target": "Angiotensin-converting enzyme 2 (ACE2, Homo sapiens, UniProt Q9BYF1)", "test": "enzyme activity, inhibitor, fluorescence", "endpoint": "IC50", "value": "4.9 µM"}
{"SMILES": "Cc1ccc(F)c(CNS(=O)(=O)c2cccc3cccnc23)c1", "target": "Amine oxidase [flavin-containing] B (Maob, Mus musculus, UniProt Q8BW75)", "test": "enzyme activity, inhibitor, fluorescence", "endpoint": "IC50", "value": "1.81 µM"}
{"SMILES": "CC(=O)N(CC#Cc1cccc(C(N)=O)c1)C[C@H]1C[C@@H](n2ccc3c(Cl)ncnc32)[C@H](O)[C@@H]1O", "target": "ahcY", "test": "enzyme activity, inhibitor", "endpoint": "IC50", "value": "> 333 µM"}
{"SMILES": "Cn1nccc1[C@]1(CNC(=O)c2ccc(F)c(F)c2-c2ccc(C(F)(F)F)cc2)NC(=O)NC1=O", "target": "CTSS", "test": "enzyme activity, inhibitor", "endpoint": "IC50", "value": "> 100 µM"}
{"SMILES": "C#CCN(C)CCCCCCOc1cccc(CN(C)c2c3c(nc4ccc(F)cc24)CCCC3)c1", "target": "MAOA", "test": "enzyme activity, inhibitor, fluorescence", "endpoint": "IC50", "value": "50.7 µM"}
{"SMILES": "CNC(=O)c1ccc(-c2cnn3ccc(C(=O)N(C)c4ccc(Cl)c(C(=O)O)c4)cc23)cc1", "target": "Alpha-1A adrenergic receptor (ADRA1A, Homo sapiens, UniProt P35348)", "test": "cell-free assay", "endpoint": "IC50", "value": "> 30 µM"}
{"SMILES": "C#CCN(C)CCCCCCCCOCc1ccc(CN(C)c2c3c(nc4ccccc24)CCCC3)cc1", "target": "MAOA", "test": "enzyme activity, inhibitor, fluorescence", "endpoint": "IC50", "value": "8.29 µM"}
{"SMILES": "NC(=O)c1cccc(C#CCN(CC[C@H](N)C(=O)O)C[C@H]2O[C@@H](n3cnc4c(N)ncnc43)[C@H](O)[C@@H]2O)c1", "target": "ahcY", "test": "enzyme activity, inhibitor", "endpoint": "IC50", "value": "8.5 µM"}
{"SMILES": "CN(C)c1cccc2c(S(=O)(=O)NCCCCCCCCCCC(=O)O)cccc12", "target": "Fatty acid-binding protein, liver (FABP1, Homo sapiens, UniProt P07148)", "test": "binding, fluorescence", "endpoint": "Kd", "value": "0.2 µM"}
{"SMILES": "C#CCN(C)CCCCCCCOc1cccc(CN(C)c2c3c(nc4ccccc24)CCCC3)c1", "target": "MAOA", "test": "enzyme activity, inhibitor, fluorescence", "endpoint": "IC50", "value": "7.68 µM"}
{"SMILES": "O=C(O)[C@@H]1CS[C@H]2CS[C@H](CCS)N21", "target": "sfhI (Serratia fonticola, UniProt Q9RMI1)", "test": "enzyme activity, inhibitor", "endpoint": "IC50", "value": "> 1000 µM"}
{"SMILES": "C#CCN(C)CCCCCOCc1ccc(CN(C)c2c3c(nc4ccc(C)cc24)CCCC3)cc1", "target": "MAOA", "test": "enzyme activity, inhibitor, fluorescence", "endpoint": "IC50", "value": "0.53 µM"}
{"SMILES": "CC(C)C[C@H](NC(=O)[C@H]1O[C@@H]1C(=O)O)C(=O)NCCCCN=C(N)N", "target": "CTSS", "test": "enzyme activity, inhibitor", "endpoint": "IC50", "value": "0.00073 µM"}
